# High-throughput results from PubChem.
# Most compounds without a hit are left out; they make up all but 2.9% or so of the library.
# TAG inh: inhibitors of triacylglycerol accumulation. hit rate 0.66% among 230,000. AID 651582. H9c2 cells, Nile Red lipid (TAG) fluorescence; cells loaded with 200 µM oleic acid. inhibition, % at 12.5 µM;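 active = pattern-corrected inhibition of lipid staining of at least 50% with the nuclear-stain viability signal not falling by more than 50%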;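 note: 0% = DMSO wells and 100% = triacsin C control wells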
# MC4R barr agon: agonists of human melanocortin 4 receptor (MC4R) beta-arrestin. U2OS MC4R beta-arrestin complementation, luminescence; percent of melanotan II response, DMSO zero. activation, % at 8.9 µM. hit rate 0.98% among 360,000. P32245. AID 540308;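 active = activation above a per-plate cutoff, the mean activation of sample wells on that plate plus 3 SD, cut at about 8% in these data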
# MC4R antagonist: human MC4R antagonism in cAMP assay; MC4R-expressing cells, MTII-stimulated cAMP, LANCE TR-FRET; AID 540295; hit rate 0.48% among 360,000; P32245; inhibition, % at 6.5 µM;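 active = inhibition above its plate's cutoff, the mean of tested wells on that plate plus 3 SD, cut at about 29% in these data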;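 note: 0% = Melanotan II alone and 100% = Melanotan II plus saturating MCL0020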
#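 System: U2OS-MC4R stable cell line; Technique: Eu-cAMP/anti-cAMP TR-FRET, emission 671 nm; Repeats: single well per compound; Also added: Melanotan II; Dosing: one concentration, 6.5 µM nominal; Schedule: 30-min compound, 1-h challenge, 1-h detection, room temperature.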
# GalR3 antagonist: antagonists of human GalR3; O60755; HEK293 GalR3-CNG cAMP membrane potential fluorescence; galR3 body fused to GalR1 C-terminus; inhibition, % at 3 µM; hit rate 0.44% among 360,000; AID 651719;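 active = inhibition above the screen-wide average plus 3 SD, cut at about 13% in these data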;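 note: forskolin and galanin both at EC90 stimulate the cells; cAMP rise reported by CNG channel membrane potential dye signal; 0% = forskolin plus galanin with DMSO and 100% = forskolin alone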
# Calb FLC: affects C. albicans growth with fluconazole | hit rate 0.57% among 300,000 | C. albicans CaCi-2 + fluconazole, Alamar Blue growth, 48 h | growth inhibition, % (concentration not given with the values) | AID 1979;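 active = growth inhibition above about 58% in most replicates, limit read from the data, passing the limit was not always enough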;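 note: all wells also contain fluconazole at 8 µg/ml as a sub-toxic cotreatment; 0% = median of DMSO wells and 100% = median of geldanamycin control wells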
# Efflux pump inh: inhibitors of Candida antifungal efflux pumps expressed in yeast; hit rate 0.44% among 330,000; inhibition, % at 10 µM; S. cerevisiae Candida pump triplex, Nile Red efflux;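 active = plate passing quality check with inhibition over a set limit, or well fluorescence over plate mean plus 4 SD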;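 note: Nile Red retained in pooled yeast measured as flow cytometry median fluorescence; 0% = buffer negative control and 100% = Enniatin B positive control; higher means more Nile Red kept so more efflux inhibition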
# Cmpd fluor yeast: flagged as fluorescent in efflux inhibitor counter-screen. shares compounds with Efflux pump inh. S. cerevisiae AD/pABC3, compound fluorescence, flow cytometry. AID 588517. hit rate 4% among 1,700. fluorescence ratio to DMSO, % at 10 µM;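 active = fluorescence ratio to DMSO above its plate's cutoff, the plate mean ratio plus 5 SD, cut at about 210% in these data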;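 note: unstained yeast with no Nile Red so the signal is compound autofluorescence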
# Mdr1 pump inh: Candida Mdr1 efflux pump inhibition; S. cerevisiae AD/CaMDR1, Nile Red efflux, flow cytometry; inhibition, % at 10 µM; shares compounds with Efflux pump inh; hit rate 1% among 1,700; in the data active = inhibition above about 26%;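 note: 0% = DMSO vehicle and 100% = reference inhibitor; higher means more Nile Red retained so more efflux inhibition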
# CaCdr2 efflux inh: inhibitors of Candida albicans Cdr2 efflux pump; shares compounds with Efflux pump inh; S. cerevisiae AD/CaCDR2, Nile Red retention, flow cytometry; Nile Red retention ratio vs DMSO, % at 10 µM; hit rate 4% among 1,700; in the data active = Nile Red retention ratio vs DMSO above about 190%;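 note: higher ratio means more blocking of Cdr2 efflux of the dye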
# CaCdr1 efflux inh: inhibitors of Candida albicans Cdr1 efflux pump; shares compounds with Efflux pump inh; S. cerevisiae AD/CaCDR1, Nile Red efflux, flow cytometry; inhibition, % at 10 µM; hit rate 1% among 1,700; AID 588522;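 active = inhibition above the screen-wide mean plus twice its standard deviation, cut at about 32% in these data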
# cAMP nonselect: U2OS forskolin cAMP inhibition counter-screen; parental U2OS, LANCE TR-FRET; hit rate 26% among 1,600; inhibition, % at 6.5 µM; shares compounds with MC4R antagonist;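 active = mean inhibition over triplicates above the low-control well mean plus 3 SD, set per campaign, cut at about 13% in these data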;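 note: signal is single emission at 671 nm which falls as cellular cAMP rises; 0% = forskolin-stimulated wells and 100% = buffer without forskolin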
# MC4R antag conf: human MC4R cAMP antagonism confirmation. shares compounds with MC4R antagonist. MC4R-expressing cells, MTII-stimulated cAMP, TR-FRET. inhibition, % at 6.5 µM. hit rate 27% among 1,600. AID 602195; in the data active = inhibition above about 29%;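 note: 0% = agonist stimulated wells alone and 100% = agonist stimulated wells plus saturating reference antagonist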
# MC4R barr ag: human MC4R beta-arrestin agonism confirmation | shares compounds with MC4R barr agon | hit rate 31% among 2,400 | U2OS MC4R beta-arrestin recruitment, luminescence; scaled DMSO 0%, Melanotan II 100% | activation, % at 8.9 µM | AID 602192;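 active = mean activation across replicates above the hit cutoff set in the earlier primary screen, cut at about 8% in these data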
# MOR DOR agonist: counter-screen for MC4R agonists: agonists of mu-delta opioid heterodimer; shares compounds with MC4R barr agon; U2OS PathHunter beta-arrestin, beta-gal luminescence; percent of deltorphin B response, DMSO zero; activation, % at 9.2 µM; hit rate 5.8% among 2,400; AID 602194;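 active = mean activation across replicates exceeds the hit threshold derived in the earlier primary screen, cut at about 18% in these data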;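 note: 100% = deltorphin B at 0.9 µM final and 0% = DMSO alone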
# Target sequence (P35372 whole entry, looked up): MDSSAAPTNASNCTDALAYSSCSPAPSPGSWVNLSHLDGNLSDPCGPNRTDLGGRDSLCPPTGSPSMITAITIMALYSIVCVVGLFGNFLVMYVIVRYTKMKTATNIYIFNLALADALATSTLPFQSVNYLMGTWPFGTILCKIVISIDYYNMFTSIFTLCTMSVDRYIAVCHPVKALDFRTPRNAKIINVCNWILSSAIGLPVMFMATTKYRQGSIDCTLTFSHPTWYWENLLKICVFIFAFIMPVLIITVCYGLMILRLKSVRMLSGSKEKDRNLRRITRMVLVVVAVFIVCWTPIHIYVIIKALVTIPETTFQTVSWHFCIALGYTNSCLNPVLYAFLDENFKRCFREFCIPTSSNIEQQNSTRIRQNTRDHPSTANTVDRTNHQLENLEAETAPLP
# Target sequence (P41143 whole entry, looked up): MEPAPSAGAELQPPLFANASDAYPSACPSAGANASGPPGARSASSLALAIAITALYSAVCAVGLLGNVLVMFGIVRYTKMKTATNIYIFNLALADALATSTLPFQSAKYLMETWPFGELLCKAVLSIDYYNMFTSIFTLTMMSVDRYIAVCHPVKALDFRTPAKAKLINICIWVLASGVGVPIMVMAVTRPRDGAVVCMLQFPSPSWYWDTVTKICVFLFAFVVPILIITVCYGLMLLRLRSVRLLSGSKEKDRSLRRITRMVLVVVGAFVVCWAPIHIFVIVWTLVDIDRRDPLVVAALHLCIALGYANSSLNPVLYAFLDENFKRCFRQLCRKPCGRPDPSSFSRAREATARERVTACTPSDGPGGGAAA
# TAG conf: triacylglycerol accumulation inhibition, confirmation; hit rate 71% among 990; AID 651629; H9c2 lipid accumulation, Nile Red fluorescence; cells loaded with 200 µM oleic acid; inhibition, % at 12.5 µM; shares compounds with TAG inh;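 active = mean inhibition across replicates of 40% or more; inactive = mean inhibition below 40%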;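 note: plate controls were DMSO only wells for no effect and Triacsin C treated wells for full effect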
# Active calls of the source: *; ? = inconclusive; nt = no result given.
SMILES,TAG inh,MC4R barr agon,MC4R antagonist,GalR3 antagonist,Calb FLC,Efflux pump inh,Cmpd fluor yeast,Mdr1 pump inh,CaCdr2 efflux inh,CaCdr1 efflux inh,MC4R barr ag,MOR DOR agonist,others
CCOC(=O)c1c(NC(=S)Nc2ccccc2)sc2c1CC(C)(C)SC2,8,-4,35*,-2,-8,0.5*,202,6,245*,4,nt,nt,cAMP nonselect=2;MC4R antag conf=16
NC(=O)c1nc(-c2ccco2)nc2c1[nH]c(=O)n2-c1ccc(Cl)c(Cl)c1,24,1,0,-7,-1,1.2*,107,0,105,0,nt,nt,
Cc1cc(C)c2nc(-n3nc(C)cc3N)cc(C)c2c1,nt,15*,-8,2,8,2.0*,90,0,95,0,2,3,
Cn1c(CNc2nc3ccccc3n2CCN2CCCCC2)nc2ccccc21,12,0,0,-1,?,0,nt,nt,nt,nt,nt,nt,
COCCCn1cc(CN2CC(N3CCSCC3)CS2(=O)=O)nn1 (configuration not stated),nt,nt,nt,-5,nt,nt,nt,nt,nt,nt,nt,nt,
CCCCCCCCCCOC(=O)Cn1c(COc2cccc(C)c2)[n+](C)c2ccccc21,nt,19*,-5,-6,49,1.0*,110,0,120,0,28*,15,
O=C(COc1ccccc1)Nc1nnc(COc2ccccc2)s1,-4,9.9*,2,-4,24,0,74,0,89,0,-5,3,
COc1ccc(-c2ccc(-c3noc(-c4ccccc4OC)n3)c(OC)n2)cc1,-5,10*,5,0,-2,0.5*,99,0,116,0,2,1,
CSc1nc(-c2ccccc2)c(C#N)c(=O)[nH]1,-3,1,21,-5,-8,0,nt,nt,nt,nt,nt,nt,
O=C(C[C@H]1CC[C@@H]2[C@H](COC[C@H](O)CN2Cc2cccc(F)c2)O1)NCc1cccc(F)c1,nt,nt,nt,-5,nt,nt,nt,nt,nt,nt,nt,nt,
O=C(NCCO)c1ccc(-c2ccc3nncn3c2)cc1,11,0,-2,-7,nt,nt,nt,nt,nt,nt,nt,nt,
COc1ccc(C)cc1NC(=O)C1CC(=O)OC12CCCCC2 (configuration not stated),nt,-2,5,-7,3,1.3*,100,0,114,0,nt,nt,
Cc1cc(O)c(C(C)C)cc1C1(c2cc(C(C)C)c(O)cc2C)OC(=O)c2ccccc21,-15,19*,31*,-16,2,1.2*,117,0,109,0,8.6*,9,cAMP nonselect=6;MC4R antag conf=29*
N#C/C(=C/c1ccco1)c1nc2ccccc2s1,nt,9.6*,-6,-11,1,0,99,0,106,0,-3,4,
C=CC[C@@H](CC(=O)N(CCO)Cc1ccccc1)C(=O)N[C@H](COC(=O)[C@@H](CC=C)Cc1ccc(F)cc1)Cc1c[nH]c2ccccc12,62*,0,29*,-8,nt,162*,104,136*,112,135*,nt,nt,cAMP nonselect=2;MC4R antag conf=5;TAG conf=63*
C[C@H](CO)N1C[C@H](C)[C@H](CN(C)S(=O)(=O)c2ccc(F)cc2)OCc2cnnn2CCCC1=O,-17,-1,-5,-7,nt,nt,nt,nt,nt,nt,nt,nt,
COc1ccc(NC(=O)C2CCCNC2)cc1OCC(C)C (configuration not stated),10,-1,1,4,3,0,nt,nt,nt,nt,nt,nt,
CCCCNC(=S)N(C)/N=C/c1ccc(OCC(=O)Nc2ccc(OC)cc2)c(OC)c1,nt,2,-1,-1,-11,0,nt,nt,nt,nt,nt,nt,
COc1cccc2c1OC1(N3CCOCC3)CCCCC1C2C[N+](=O)[O-] (configuration not stated),-8,-3,0,-2,nt,nt,nt,nt,nt,nt,nt,nt,
Cc1ccc(S(=O)(=O)N2CC3=C(c4ccccc4)CC4(C)C(=O)C(C)(C)CC4=C3C2)cc1 (configuration not stated),nt,nt,nt,-6,nt,nt,nt,nt,nt,nt,nt,nt,
O=C1c2cccc3c([N+](=O)[O-])ccc(c23)C(=O)N1O,nt,-1,4,6,-3,4.1*,138,1,262*,1,nt,nt,
Cc1nn(-c2ccc([N+](=O)[O-])cc2)c2c1C(c1ccc(OC(F)F)cc1)N1C(=N2)C(=O)Nc2ccccc21 (configuration not stated),65*,-3,-9,-9,87*,1.6*,116,1,133,0,nt,nt,TAG conf=69*
COc1ccc2[nH]c3c(C)c4ccncc4c(C)c3c2c1,nt,14*,10,1,105*,2.8*,125,0,103,0,28*,6,
O=[N+]([O-])c1ccc(NN=CC2CCCCCC2)c([N+](=O)[O-])c1,nt,nt,nt,-6,nt,nt,nt,nt,nt,nt,nt,nt,
CSc1ccc(CN2C(=O)C(F)(F)Oc3c(C(C)=O)cccc32)cc1,-6,0,5,nt,nt,nt,nt,nt,nt,nt,nt,nt,
CCOC(=O)C1CCN(S(=O)(=O)c2ccc3c(c2)CCN3C(C)=O)CC1,nt,-3,16,-8,-7,0,nt,nt,nt,nt,nt,nt,
CCCc1c(C(=O)N/N=C/c2c(OC)ccc3ccccc23)nnn1-c1nonc1N,nt,25*,-1,-7,nt,0,104,0,103,0,11*,5,
O=C1/C(=C\c2ccc(O)cc2)SC(=S)N1/N=C/c1ccc(O)cc1,-5,1,-13,-7,-2,0,97,0,106,0,nt,nt,
O=C1Nc2ccccc2/C1=C/c1cnc(-c2ccccc2)[nH]1,-9,20*,-4,-6,4,0.8*,111,0,435*,1,25*,4,
